# Hits are enriched below; roughly 3.3% of the tested compounds scored in any of these assays.
# HTR2A ag = activates the mouse 5-HT2A serotonin receptor; actives 0.66% (n = 360,000); P35363; CHO-K1 mHTR2A beta-arrestin complementation, luminescence; percent of 30 µM serotonin response; AID 624169; activation, % at 7.6 µM;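 active = activation above a run cutoff, the mean activation of all tested compounds plus 3 SD, cut at about 14% in these data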;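 also: 0% = plate median of compound wells and 100% = 30 µM serotonin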
# HGIII-sPLA2 inh = Inhibits HGIII-sPLA2 liposome hydrolysis, primary screen. AID 743126. Q9NZ20. actives 0.56% (n = 370,000). QFRET BODIPY PC-A2 liposome hydrolysis, fluorescence. inhibition, % at 12.2 µM;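 active = inhibition above mean plus 3 SD of compounds lying within the high and low control bounds, cut at about 19% in these data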;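 also: 0% = median of test compound wells and 100% = no enzyme DMSO wells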
# Arrestin-AP2 inh = blocks beta-arrestin peptide binding to AP2 adaptin; FITC-arrestin peptide / GST-AP2 beads, flow cytometry; AP2 beta2 appendage carries R879A mutation; actives 0.31% (n = 340,000); AID 504490; inhibition, % at 10 µM;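 active = inhibition above a set limit, near 3 SD of compounds lacking own fluorescence, cut at about 54% in these data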;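 also: plate controls were DMSO wells for no effect and 5 µM unlabelled arrestin peptide for full effect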
#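 System: GST-tagged AP2 beta2-adaptin appendage (R879A) on 4 µm glutathione beads / Reagent: FITC-arrestin peptide, 50 nM / Detection: HyperCyt-sampled flow cytometry, FL1 channel, ex 488/em 535 nm / Timing: 12 min plus 1 h, RT / Buffer or medium: PBS plus Tween 20 (0.05%) and BSA (0.1%)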
# CendR NRP1 mod = modulators of CendR peptide binding to human neuropilin-1; O14786; FAM-RPARPAR peptide binding to NRP-1, fluorescence polarization; actives 0.85% (n = 360,000); inhibition, % at 25 µM;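 active = inhibition or corrected inhibition above about 18%, plus a signal ratio from 0.5 to 1.5, limit read from the data, passing the limit was not always enough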
# Hep lipid drop = modulators of hepatic lipid droplet formation. AML12 mouse hepatocytes, oleate lipid droplets, BODIPY imaging. inhibition, % at 6.5 µM. actives 0.4% (n = 240,000). AID 1656;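 active = lipid droplet intensity inhibited by at least 50%, with more than 500 cells counted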
#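 Test system: AML12 mouse liver cells; schedule: overnight exposure; technique: high-content imaging of BODIPY-stained droplets and DAPI nuclei; read-out: % inhibition of corrected integrated BODIPY droplet signal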
# PfM18AAP inh-1 = PfM18AAP enzyme inhibition. recombinant PfM18AAP, H-Glu-NHMec fluorogenic cleavage. inhibition, % at 7.35 µM. actives 1.2% (n = 290,000);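 active = inhibition above the campaign mean inhibition over all tested compounds plus 3 SD, cut at about 28% in these data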;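 also: 0% = plate median of test compound wells and 100% = 2 mM ZnCl2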
# PfM18AAP inh-2 = confirmation of Plasmodium falciparum M18 aspartyl aminopeptidase inhibitors | actives 28% (n = 2,400) | recombinant PfM18AAP, H-Glu-NHMec fluorogenic cleavage | shares compounds with PfM18AAP inh-1 | inhibition, % at 7.35 µM | AID 2170;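 active = mean inhibition over replicate wells above the hit cutoff set for the earlier primary screen, cut at about 29% in these data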;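 also: 0% = median of test compound wells and 100% = 2 mM ZnCl2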
# CTSL1 counter = Cathepsin L (human) inhibition, confirmation. AID 2178. shares compounds with PfM18AAP inh-1. inhibition, % at 5.96 µM. 2,400 tested, under 10 active. purified cathepsin L1, Z-Leu-Arg-MCA fluorescence;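 active = average inhibition across replicates above the hit cutoff set in the earlier primary screen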;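 also: 0% = median of test compound wells and 100% = Z-Phe-Ala-diazomethylketone 1 µM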
# Target sequence (P07711 whole entry, looked up): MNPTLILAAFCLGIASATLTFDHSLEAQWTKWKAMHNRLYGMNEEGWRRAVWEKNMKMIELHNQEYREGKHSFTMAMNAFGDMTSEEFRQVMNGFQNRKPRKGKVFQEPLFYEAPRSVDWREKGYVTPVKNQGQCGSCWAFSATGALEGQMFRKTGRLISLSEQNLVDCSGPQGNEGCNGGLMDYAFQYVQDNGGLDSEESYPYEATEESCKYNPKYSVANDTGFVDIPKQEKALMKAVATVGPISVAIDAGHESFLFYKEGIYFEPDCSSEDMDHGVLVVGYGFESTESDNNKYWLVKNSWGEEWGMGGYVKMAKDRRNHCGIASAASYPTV
# * hit, by the source's call; . = no result shown.
SMILES,HTR2A ag,HGIII-sPLA2 inh,Arrestin-AP2 inh,CendR NRP1 mod,Hep lipid drop,PfM18AAP inh-1,PfM18AAP inh-2,CTSL1 counter
CCC(=O)N(C)C[C@@H]1Oc2ncc(Br)cc2C(=O)N([C@@H](C)CO)C[C@H]1C,0,2,.,-8,.,.,.,.
CCOC(=O)N(C)[C@H]1C[C@H]2c3cc(-c4ccccc4C)ccc3CCN2C[C@H]1[C@H](C)O,.,-12,.,.,.,.,.,.
CC(=O)Nc1ccc(CN(C)c2c(C)nc3ccc(C(=O)N4CCN(C(=O)c5ccco5)CC4)cn23)cc1,-1,2,.,-1,.,.,.,.
CC(C)[C@H](NS(=O)(=O)c1ccc(F)cc1F)C(=O)N1CCC[C@H]1C(=O)NCCc1ccccc1Cl,.,-7,.,.,.,.,.,.
NC(Cc1ccc(C(F)(F)F)cc1)c1csc(Nc2ccc(S(N)(=O)=O)cc2)n1 (stereo not given),-2,4,.,2,.,.,.,.
O=C(Nc1ccccn1)c1ccco1,3,1,4,-6,.,-1,.,.
COc1ccc(C(=O)NC(=S)Nc2ccc(CN3CCOCC3)cc2)cc1OC,4,2,49,1,3,3,.,.
Cc1c(Cl)cccc1NC(=O)Nn1cnnc1,7,3,34,-4,4,82*,65*,1
Cc1ccc(-c2nc(N/N=C/c3cccnc3)c3ccccc3n2)cc1,4,-10,-10,1,-12,43*,-33,6
CCC(NC(=O)Nc1ccc(O)cc1)(C(F)(F)F)C(F)(F)F,-3,-3,-2,-12,.,39*,-88,-1
COC(=O)[C@]12C[C@H](CC(=O)N3CCN(C(=O)c4ccco4)CC3)C(=O)N(CCc3ccc(OC)c(OC)c3)C1=C[C@H](C(C)(C)C)O[C@@H]2C,.,-8,.,.,.,.,.,.
Cc1onc(-c2c(Cl)cccc2Cl)c1NC(=O)NNc1ccccn1,4,16,33,6,23,40*,13,3
O=C(/C=C/c1ccccc1)C1=C(O)C(=O)N(CCO)C1c1cccc([N+](=O)[O-])c1 (stereo not given),-5,5,40,3,0,-3,.,.
O=C(COc1ccc(Br)cc1Cl)Nn1cnnc1,5,0,16,-53,3,43*,42*,-2
CCCC(=O)N1CCC1(C)C(=O)Nc1ccc2scnc2c1 (stereo not given),1,.,.,-2,.,.,.,.
COc1cccc(NC(=S)Nc2ccc(F)cc2)c1,-1,4,5,-5,-1,3,.,.
O=C(O)CCn1c2c(c3ccccc31)CCCC2,-5,4,7,-8,-2,45*,-28,4
O=C(COc1ccc(Br)cc1)Nc1nnc(C2CC2)s1,-9,7,25,11,.,.,.,.
FC(F)Oc1ccc(NC(=S)Nn2cnnc2)cc1,2,0,-4,9,16,80*,66*,-2
C/C(=N\NC(=O)c1cc(O)ccc1O)c1cccc(NC(=O)c2ccc(Cl)cc2)c1,-12,7,14,11,-16,36*,-50,-7
CCN(CC)c1ccc(C2C3CCCCC3(O)CCN2CC(=O)N2CCCCC2)cc1 (stereo not given),3,4,4,11,.,49*,-8,4
c1ccc(NCn2cncn2)nc1,-2,7,12,2,7,87*,66*,3
COC(=O)C1=C(C)N(Cc2ccccc2C(F)(F)F)C(=NCc2ccc(C(F)(F)F)cc2)NC1c1ccccc1 (stereo not given),.,2,.,.,.,.,.,.
O=C(Cn1cnc([N+](=O)[O-])n1)c1ccc(O)c(O)c1,0,-19,-23,4,19,38*,14,0
Cc1[nH]c(=S)c(C#N)c(-c2ccco2)c1C(=O)N(C)C,4,3,18,-22,4,51*,29*,1

# Screens from PubChem BioAssay.
